Laboratory results taken from ChEMBL document CHEMBL1145439, “Fluorine-18-labeled benzamide analogues for imaging the sigma2 receptor status of solid tumors with positron emission tomography” (J Med Chem, 2007).

Tests used:
Heart [1] = experiment: Biodistribution in heart of mouse EMT6 tumor bearing BALB/c mouse at 10 to 20 uCi after 60 mins; type: ADME, organism-based; settings: in vivo, 1 h
Method in brief: (§1)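 EMT-6 cells (5×10^5 in 100 µL PBS) implanted s.c. in scapular region of female Balb/c mice (~2 months, 17-22 g); studied 7-10 days later at ~0.2 cm3 tumor. 18F tracer 10-20 µCi in 100-150 µL saline via tail vein; ≥4 mice per time point; tissue removed at sacrifice, weighed, gamma-counted; %ID/g calculated.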

Blood [2] = experiment: Biodistribution in blood of mouse EMT6 tumor bearing BALB/c mouse at 10 to 20 uCi after 120 mins; type: ADME, organism-based; settings: in vivo, 2 h; method in brief: as §1
EMT6 [3] = experiment: Biodistribution in tumor of mouse EMT6 tumor bearing BALB/c mouse at 10 to 20 uCi after 120 mins; type: ADME, organism-based; settings: emt6, 2 h; method in brief: as §1
Lung [4] = experiment: Biodistribution in lung of mouse EMT6 tumor bearing BALB/c mouse at 10 to 20 uCi after 120 mins; type: ADME, organism-based; settings: in vivo, 2 h; method in brief: as §1
Brain [5] = experiment: Biodistribution in brain of EMT6 tumor bearing BALB/c mouse at 10 to 20 uCi after 60 mins; type: ADME, organism-based; settings: in vivo, 1 h; method in brief: as §1
Blood [6] = experiment: Biodistribution in blood of mouse EMT6 tumor bearing BALB/c mouse at 10 to 20 uCi after 30 mins; type: ADME, organism-based; settings: in vivo, 0.5 h; method in brief: as §1
Blood [7] = experiment: Biodistribution in blood of mouse EMT6 tumor bearing BALB/c mouse at 10 to 20 uCi after 60 mins; type: ADME, organism-based; settings: in vivo, 1 h; method in brief: as §1
Heart [8] = experiment: Biodistribution in heart of mouse EMT6 tumor bearing BALB/c mouse at 10 to 20 uCi after 30 mins; type: ADME, organism-based; settings: in vivo, 0.5 h; method in brief: as §1
Adipose tissue [9] = experiment: Biodistribution in fat of mouse EMT6 tumor bearing BALB/c mouse at 10 to 20 uCi after 60 mins; type: ADME, organism-based; settings: in vivo, 1 h; method in brief: as §1
EMT6 [10] = experiment: Biodistribution in tumor of mouse EMT6 tumor bearing BALB/c mouse at 10 to 20 uCi after 60 mins; type: ADME, organism-based; settings: emt6, 1 h; method in brief: as §1
Blood [11] = experiment: Biodistribution in blood of mouse EMT6 tumor bearing BALB/c mouse at 10 to 20 uCi after 5 mins; type: ADME, organism-based; settings: in vivo; method in brief: as §1
Bone [12] = experiment: Biodistribution in bone of mouse EMT6 tumor bearing BALB/c mouse at 10 to 20 uCi after 5 mins; type: ADME, organism-based, Bone element; settings: in vivo; method in brief: as §1
Heart [13] = experiment: Biodistribution in heart of EMT6 tumor bearing BALB/c mouse at 10 to 20 uCi after 120 mins; type: ADME, organism-based; settings: in vivo, 2 h; method in brief: as §1
Bone [14] = experiment: Biodistribution in bone of mouse EMT6 tumor bearing BALB/c mouse at 10 to 20 uCi after 120 mins; type: ADME, organism-based, Bone element; settings: in vivo, 2 h; method in brief: as §1
Lung [15] = experiment: Biodistribution in lung of mouse EMT6 tumor bearing BALB/c mouse at 10 to 20 uCi after 5 mins; type: ADME, organism-based; settings: in vivo; method in brief: as §1
Liver [16] = experiment: Biodistribution in liver of mouse EMT6 tumor bearing BALB/c mouse at 10 to 20 uCi after 120 mins; type: ADME, organism-based; settings: in vivo, 2 h; method in brief: as §1
EMT6 [17] = experiment: Biodistribution in tumor of EMT6 tumor bearing BALB/c mouse 10 to 20 uCi after 30 mins; type: ADME, organism-based; settings: emt6, 0.5 h; method in brief: as §1
Adipose tissue [18] = experiment: Biodistribution in fat of mouse EMT6 tumor bearing BALB/c mouse at 10 to 20 uCi after 30 mins; type: ADME, organism-based; settings: in vivo, 0.5 h; method in brief: as §1
Muscle tissue [19] = experiment: Biodistribution in muscle of mouse EMT6 tumor bearing BALB/c mouse at 10 to 20 uCi after 30 mins; type: ADME, organism-based; settings: in vivo, 0.5 h; method in brief: as §1
Heart [20] = experiment: Biodistribution in heart of mouse EMT6 tumor bearing BALB/c mouse at 10 to 20 uCi after 5 mins; type: ADME, organism-based; settings: in vivo; method in brief: as §1
Lung [21] = experiment: Biodistribution in lung of mouse EMT6 tumor bearing BALB/c mouse at 10 to 20 uCi after 30 mins; type: ADME, organism-based; settings: in vivo, 0.5 h; method in brief: as §1
Adipose tissue [22] = experiment: Biodistribution in fat of mouse EMT6 tumor bearing BALB/c mouse at 10 to 20 uCi after 5 mins; type: ADME, organism-based; settings: in vivo; method in brief: as §1
Liver [23] = experiment: Biodistribution in liver of mouse EMT6 tumor bearing BALB/c mouse at 10 to 20 uCi after 30 mins; type: ADME, organism-based; settings: in vivo, 0.5 h; method in brief: as §1
Liver [24] = experiment: Biodistribution in liver of mouse EMT6 tumor bearing BALB/c mouse at 10 to 20 uCi after 60 mins; type: ADME, organism-based; settings: in vivo, 1 h; method in brief: as §1
Lung [25] = experiment: Biodistribution in lung of mouse EMT6 tumor bearing BALB/c mouse at 10 to 20 uCi after 60 mins; type: ADME, organism-based; settings: in vivo, 1 h; method in brief: as §1
Bone [26] = experiment: Biodistribution in bone of mouse EMT6 tumor bearing BALB/c mouse at 10 to 20 uCi after 30 mins; type: ADME, organism-based, Bone element; settings: in vivo, 0.5 h; method in brief: as §1
Kidney [27] = experiment: Biodistribution in kidney of mouse EMT6 tumor bearing BALB/c mouse at 10 to 20 uCi after 30 mins; type: ADME, organism-based; settings: in vivo, 0.5 h; method in brief: as §1
Muscle tissue [28] = experiment: Biodistribution in muscle of mouse EMT6 tumor bearing BALB/c mouse at 10 to 20 uCi after 60 mins; type: ADME, organism-based; settings: in vivo, 1 h; method in brief: as §1
Muscle tissue [29] = experiment: Biodistribution in muscle of mouse EMT6 tumor bearing BALB/c mouse at 10 to 20 uCi after 120 mins; type: ADME, organism-based; settings: in vivo, 2 h; method in brief: as §1
Adipose tissue [30] = experiment: Biodistribution in fat of mouse EMT6 tumor bearing BALB/c mouse at 10 to 20 uCi after 120 mins; type: ADME, organism-based; settings: in vivo, 2 h; method in brief: as §1
Brain [31] = experiment: Biodistribution in brain of mouse EMT6 tumor bearing BALB/c mouse at 10 to 20 uCi after 120 mins; type: ADME, organism-based; settings: in vivo, 2 h; method in brief: as §1
Kidney [32] = experiment: Biodistribution in kidney of mouse EMT6 tumor bearing BALB/c mouse at 10 to 20 uCi after 5 mins; type: ADME, organism-based; settings: in vivo; method in brief: as §1
Kidney [33] = experiment: Biodistribution in kidney of mouse EMT6 tumor bearing BALB/c mouse at 10 to 20 uCi after 60 mins; type: ADME, organism-based; settings: in vivo, 1 h; method in brief: as §1
EMT6 [34] = experiment: Biodistribution in tumor of mouse EMT6 tumor bearing BALB/c mouse at 10 to 20 uCi after 5 mins; type: ADME, organism-based; settings: emt6, 5 min; method in brief: as §1
Muscle tissue [35] = experiment: Biodistribution in muscle of EMT6 tumor bearing BALB/c mouse at 10 to 20 uCi after 5 mins; type: ADME, organism-based; settings: in vivo; method in brief: as §1
Liver [36] = experiment: Biodistribution in liver of mouse EMT6 tumor bearing BALB/c mouse at 10 to 20 uCi after 5 mins; type: ADME, organism-based; settings: in vivo; method in brief: as §1
Bone [37] = experiment: Biodistribution in bone of mouse EMT6 tumor bearing BALB/c mouse at 10 to 20 uCi after 60 mins; type: ADME, organism-based, Bone element; settings: in vivo, 1 h; method in brief: as §1
Kidney [38] = experiment: Biodistribution in kidney of mouse EMT6 tumor bearing BALB/c mouse at 10 to 20 uCi after 120 mins; type: ADME, organism-based; settings: in vivo, 2 h; method in brief: as §1
Brain [39] = experiment: Biodistribution in brain of EMT6 tumor bearing BALB/c mouse at 10 to 20 uCi after 30 mins; type: ADME, organism-based; settings: in vivo, 0.5 h; method in brief: as §1
Brain [40] = experiment: Biodistribution in brain of EMT6 tumor bearing BALB/c mouse at 10 to 20 uCi after 5 mins; type: ADME, organism-based; settings: in vivo; method in brief: as §1
[41] = Selectivity for rat liver sigma 2 receptor over guinea pig brain sigma 1 receptor
[42] = Displacement of [3H]DTG from sigma 2 receptor in rat liver membrane after 120 mins; type: cell membranes
Method in brief: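 Rat liver membranes (~300 µg protein) incubated with ~5 nM [3H]DTG plus 1 µM (+)-pentazocine to mask σ1 sites, 120 min at room temperature; 10 µM haloperidol defines nonspecific binding; filtration and scintillation counting. One-site nonlinear regression IC50, converted to Ki by Cheng-Prusoff; mean ± SEM.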

Work on `COc1cc2c(cc1OC)CN(CCCCNC(=O)c1cc(I)ccc1OCC[18F])CC2` yielded a Drug uptake (Heart [1]) of 1.61 % ID/g, a Drug uptake (Blood [2]) of 1.92 % ID/g and a Drug uptake (EMT6 [3]) of 1.92 % ID/g. It also gave a Drug uptake (Lung [4]) of 1.36 % ID/g, a Drug uptake (Brain [5]) of 0.36 % ID/g and a Drug uptake (Blood [6]) of 4.3 % ID/g. It also gave a Drug uptake (Blood [7]) of 3.39 % ID/g, a Drug uptake (Heart [8]) of 2.37 % ID/g and a Drug uptake (Adipose tissue [9]) of 0.62 % ID/g. It also gave a Drug uptake (EMT6 [10]) of 2.72 % ID/g, a Drug uptake (Blood [11]) of 4.6 % ID/g and a Drug uptake (Bone [12]) of 2.59 % ID/g. It also gave a Drug uptake (Heart [13]) of 1 % ID/g, a Drug uptake (Bone [14]) of 1.67 % ID/g and a Drug uptake (Lung [15]) of 9.71 % ID/g. For the same compound, the Drug uptake (Liver [16]) was 4.25 % ID/g, the Drug uptake (EMT6 [17]) was 2.81 % ID/g and the Drug uptake (Adipose tissue [18]) was 1.04 % ID/g. It also gave a Drug uptake (Muscle tissue [19]) of 1.12 % ID/g, a Drug uptake (Heart [20]) of 3.22 % ID/g and a Drug uptake (Lung [21]) of 4.07 % ID/g. For the same compound, the Drug uptake (Adipose tissue [22]) was 2.32 % ID/g, the Drug uptake (Liver [23]) was 17.35 % ID/g and the Drug uptake (Liver [24]) was 7.31 % ID/g. For the same compound, the Drug uptake (Lung [25]) was 2.34 % ID/g, the Drug uptake (Bone [26]) was 1.31 % ID/g and the Drug uptake (Kidney [27]) was 17.43 % ID/g. For the same compound, the Drug uptake (Muscle tissue [28]) was 0.83 % ID/g, the Drug uptake (Muscle tissue [29]) was 0.6 % ID/g and the Drug uptake (Adipose tissue [30]) was 0.44 % ID/g. The Drug uptake (Brain [31]) was 0.37 % ID/g, the Drug uptake (Kidney [32]) was 36.07 % ID/g and the Drug uptake (Kidney [33]) was 9.36 % ID/g. For the same compound, the Drug uptake (EMT6 [34]) was 2.54 % ID/g, the Drug uptake (Muscle tissue [35]) was 1.52 % ID/g and the Drug uptake (Liver [36]) was 37.26 % ID/g. For the same compound, the Drug uptake (Bone [37]) was 0.99 % ID/g, the Drug uptake (Kidney [38]) was 3.92 % ID/g and the Drug uptake (Brain [39]) was 0.44 % ID/g. It also gave a Drug uptake (Brain [40]) of 0.55 % ID/g.
`COc1cc2c(cc1OC)CN(CCNC(=O)c1cc(C)ccc1OCCF)CC2` showed a Ratio Ki [41] of 222 and a Ki [42] of 102 nM.
Compound `COc1cc2c(cc1OC)CN(CCCCNC(=O)c1cc(C)ccc1OCCF)CC2` has a Ratio Ki [41] of 48 and a Ki [42] of 6.95 nM.
